# System: HEK-293T
# Assay: Multiplex assay against HEK293T
# Assay type: toxicity, cell-based
# Conditions: human
# In short: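 Phenotypes for tubulin, mitochondrial mass and membrane permeability are expressed as per cents of healthy-nucleus cells. Cells were stained live at seeding with Hoechst33342, BioTracker Green Microtubule Cytoskeleton Dye, MitoTracker Red and Annexin V Alexa Fluor 680, then imaged after compound addition on a CQ1 microscope at 37°C and 5% CO2. Machine-learning gating in CellPathfinder separated Hoechst high-intensity objects from normal cells, divided normal cells by nuclear state (healthy, pyknosed, fragmented) and divided pyknosed cells into mitotic or apoptotic.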
# [1] = 12 h, 1 µM, compound concentration 1 uM, replicate 1
# [2] = 12 h, 1 µM, compound concentration 1 uM, replicate 2
# [3] = 12 h, 10 µM, compound concentration 10 uM, replicate 1
# [4] = 12 h, 10 µM, compound concentration 10 uM, replicate 2
# [5] = 24 h, 1 µM, compound concentration 1 uM, replicate 1
# [6] = 24 h, 1 µM, compound concentration 1 uM, replicate 2
# [7] = 24 h, 10 µM, compound concentration 10 uM, replicate 1
# [8] = 24 h, 10 µM, compound concentration 10 uM, replicate 2
# [9] = 48 h, 1 µM, compound concentration 1 uM, replicate 1
# [10] = 48 h, 1 µM, compound concentration 1 uM, replicate 2
# [11] = 48 h, 10 µM, compound concentration 10 uM, replicate 1
# [12] = 48 h, 10 µM, compound concentration 10 uM, replicate 2
smiles,measurement,setting,value
NCCc1cn(S(=O)(=O)c2c(Cl)nc3sccn23)c2ccccc12.O=C(O)C(=O)O,Population Apoptotic (%),[1],37%
same,Population Fragmented Nuclei (%),[1],5%
same,Population Healthy Nuclei (%),[1],83%
same,Population Hoechst High Intensity Objects (%),[1],7%
same,Population Membrane Permeable-Phenotype (%),[1],0%
same,Population Mitochondria Different-Phenotype (%),[1],53%
same,Population Mitotic Cells (%),[1],62%
same,Population Normal (%),[1],92%
same,Population Pyknosed Nuclei (%),[1],11%
same,Population Tubulin-Different-Phenotype (%),[1],40%
same,Total Cell Count,[1],446
same,Population Apoptotic (%),[2],52%
same,Population Fragmented Nuclei (%),[2],8%
same,Population Healthy Nuclei (%),[2],78%
same,Population Hoechst High Intensity Objects (%),[2],8%
same,Population Mitochondria Different-Phenotype (%),[2],66%
same,Population Mitotic Cells (%),[2],47%
same,Population Normal (%),[2],91%
same,Population Pyknosed Nuclei (%),[2],13%
same,Population Tubulin-Different-Phenotype (%),[2],34%
same,Total Cell Count,[2],316
same,Population Apoptotic (%),[3],63%
same,Population Fragmented Nuclei (%),[3],8%
same,Population Healthy Nuclei (%),[3],49%
same,Population Hoechst High Intensity Objects (%),[3],22%
same,Population Membrane Permeable-Phenotype (%),[3],0%
same,Population Mitochondria Different-Phenotype (%),[3],96%
same,Population Mitotic Cells (%),[3],36%
same,Population Normal (%),[3],77%
same,Population Pyknosed Nuclei (%),[3],42%
same,Population Tubulin-Different-Phenotype (%),[3],88%
same,Total Cell Count,[3],292
same,Population Apoptotic (%),[4],64%
same,Population Healthy Nuclei (%),[4],67%
same,Population Hoechst High Intensity Objects (%),[4],25%
same,Population Mitochondria Different-Phenotype (%),[4],97%
same,Population Mitotic Cells (%),[4],35%
same,Population Normal (%),[4],74%
same,Population Pyknosed Nuclei (%),[4],23%
same,Population Tubulin-Different-Phenotype (%),[4],82%
same,Total Cell Count,[4],209
same,Population Apoptotic (%),[5],33%
same,Population Fragmented Nuclei (%),[5],9%
same,Population Healthy Nuclei (%),[5],79%
same,Population Hoechst High Intensity Objects (%),[5],6%
same,Population Membrane Permeable-Phenotype (%),[5],1%
same,Population Mitochondria Different-Phenotype (%),[5],28%
same,Population Mitotic Cells (%),[5],66%
same,Population Normal (%),[5],93%
same,Population Pyknosed Nuclei (%),[5],11%
same,Population Tubulin-Different-Phenotype (%),[5],26%
same,Total Cell Count,[5],585
same,Population Apoptotic (%),[6],41%
same,Population Fragmented Nuclei (%),[6],12%
same,Population Healthy Nuclei (%),[6],78%
same,Population Hoechst High Intensity Objects (%),[6],4%
same,Population Mitochondria Different-Phenotype (%),[6],46%
same,Population Mitotic Cells (%),[6],58%
same,Population Normal (%),[6],95%
same,Population Pyknosed Nuclei (%),[6],8%
same,Population Tubulin-Different-Phenotype (%),[6],19%
same,Total Cell Count,[6],438
same,Population Apoptotic (%),[7],74%
same,Population Fragmented Nuclei (%),[7],14%
same,Population Healthy Nuclei (%),[7],37%
same,Population Hoechst High Intensity Objects (%),[7],34%
same,Population Membrane Permeable-Phenotype (%),[7],2%
same,Population Mitochondria Different-Phenotype (%),[7],83%
same,Population Mitotic Cells (%),[7],25%
same,Population Normal (%),[7],65%
same,Population Pyknosed Nuclei (%),[7],48%
same,Population Tubulin-Different-Phenotype (%),[7],44%
same,Total Cell Count,[7],310
same,Population Apoptotic (%),[8],75%
same,Population Healthy Nuclei (%),[8],62%
same,Population Mitochondria Different-Phenotype (%),[8],95%
same,Population Mitotic Cells (%),[8],24%
same,Population Pyknosed Nuclei (%),[8],22%
same,Population Tubulin-Different-Phenotype (%),[8],76%
same,Total Cell Count,[8],195
same,Population Apoptotic (%),[9],23%
same,Population Fragmented Nuclei (%),[9],16%
same,Population Healthy Nuclei (%),[9],77%
same,Population Hoechst High Intensity Objects (%),[9],3%
same,Population Membrane Permeable-Phenotype (%),[9],0%
same,Population Mitochondria Different-Phenotype (%),[9],22%
same,Population Mitotic Cells (%),[9],76%
same,Population Normal (%),[9],96%
same,Population Pyknosed Nuclei (%),[9],6%
same,Population Tubulin-Different-Phenotype (%),[9],19%
same,Total Cell Count,[9],972
same,Population Apoptotic (%),[10],47%
same,Population Fragmented Nuclei (%),[10],12%
same,Population Healthy Nuclei (%),[10],82%
same,Population Hoechst High Intensity Objects (%),[10],5%
same,Population Membrane Permeable-Phenotype (%),[10],1%
same,Population Mitochondria Different-Phenotype (%),[10],23%
same,Population Mitotic Cells (%),[10],52%
same,Population Normal (%),[10],94%
same,Population Pyknosed Nuclei (%),[10],5%
same,Population Tubulin-Different-Phenotype (%),[10],14%
same,Total Cell Count,[10],678
same,Population Apoptotic (%),[11],53%
same,Population Fragmented Nuclei (%),[11],27%
same,Population Healthy Nuclei (%),[11],24%
same,Population Hoechst High Intensity Objects (%),[11],62%
same,Population Membrane Permeable-Phenotype (%),[11],11%
same,Population Mitochondria Different-Phenotype (%),[11],74%
same,Population Mitotic Cells (%),[11],46%
same,Population Normal (%),[11],37%
same,Population Pyknosed Nuclei (%),[11],47%
same,Population Tubulin-Different-Phenotype (%),[11],55%
same,Total Cell Count,[11],294
same,Population Apoptotic (%),[12],78%
same,Population Fragmented Nuclei (%),[12],19%
same,Population Healthy Nuclei (%),[12],47%
same,Population Hoechst High Intensity Objects (%),[12],47%
same,Population Membrane Permeable-Phenotype (%),[12],1%
same,Population Mitochondria Different-Phenotype (%),[12],75%
same,Population Mitotic Cells (%),[12],21%
same,Population Normal (%),[12],52%
same,Population Pyknosed Nuclei (%),[12],33%
same,Population Tubulin-Different-Phenotype (%),[12],52%
same,Total Cell Count,[12],212

# Reference: ChEMBL document CHEMBL5058577, “EUbOPEN Chemogenomics Library 2 (Multiplex)” (2022)
